# Measured values reported in publication PMC5924903 (Proceedings of the National Academy of Sciences of the …, 2018).
# Peptide text beside a SMILES is read from it.
# Tested on: HsNAA10
# Test: Nt acetyltransferase inhibitor assay
# Format: biochemical
# Settings: Ki panel of human NATs
# In short: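 In vitro Nt-acetylation assay on purified human NAT enzymes. IC50 values were determined for NAA80. Ki values for the bisubstrate inhibitor were determined across a panel of human NATs. Each reaction was run at least three times, in triplicate. Errors are given as SD.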
smiles,measurement,value
CC[C@H](C)[C@H](NC(=O)[C@H](CC(=O)O)NC(=O)[C@H](CC(=O)O)NC(=O)[C@H](CC(=O)O)NC(=O)CSCCNC(=O)CCNC(=O)[C@H](O)C(C)(C)COP(=O)(O)OP(=O)(O)OC[C@H]1O[C@@H](n2cnc3c(N)ncnc32)[C@H](O)[C@@H]1OP(=O)(O)O)C(N)=O [CoA-Ac-DDDI-NH2] (HELM PEPTIDE1{[CC(C)(COP(=O)(O)OP(=O)(O)OC[C@H]1O[C@@H](n2cnc3c(N)ncnc32)[C@H](O)[C@@H]1OP(=O)(O)O)[C@@H](O)C(=O)[*:2]].[bAla].[O=C(CSCCN[*:1])[*:2]].D.D.D.I.[am]}$$$$V2.0),Fold reduced potency for NAA10 compared with NAA80,88 fold
